The values that follow come from PubChem BioAssay AID504666 (Broad Institute, 2011).

Where “and” joins values, the source holds several entries; their conditions need not be identical. Equal entries are not always repeated. Results filed as inconclusive are left out. Calls of active or inactive are those of the source.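 The calls were made as follows: active = compounds lowering the viability signal in every test, with half-maximal concentration at most ten times the top dose; inconclusive = mixed test calls, a flat partial drop, or a poor fit; inactive = all tests inactive.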

Test system in the first experiment: not listed separately
The experiment is described as follows: viability loss in shGFP HMLE line – cell-based, CellTiter-Glo luminescence, 72 h, dry powder, set 6, counter-screen for breast cancer stem cell project, dose response (AID 504666). As to conditions: HMLE_sh_eGFP viability, CellTiter-Glo luminescence, 72 h; at 19.5 µM (top of the series). Summed up: (§1)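 dosing = 100 nL pinned compound | system = HMLE_sh_eGFP cells | detection = CellTiter-Glo luminescence | times = ~70-74 h compound exposure, 37 °C | medium = serum-free culture medium for cell plating and exposure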
(In ATP-based viability assays light output follows the ATP content of the culture.)
As for `Cc1csc(NC(=O)c2ccc(COc3cccc(S(C)(=O)=O)c3)o2)n1`, the activity change, negative = toxicity is -5.74% (inactive).
In the case of `COc1ccc(/C=C/C(=O)NC2=NCCS2)c(OC)c1`, the activity change, negative = toxicity was -4.82% (inactive).
In the case of `Cc1csc(NC(=O)c2ccc(CS(=O)(=O)c3ccccc3)o2)n1`, the activity change, negative = toxicity is 1.03% (inactive).
On to `O=C(Nc1nncs1)c1ccc(COc2ccccc2)o1`, for which the activity change, negative = toxicity is 8.89% (inactive).
For `Cc1csc(NC(=O)c2ccc(COC(C)(C)C)o2)n1`, the activity change, negative = toxicity was -6.71% (inactive).
Consider `Cc1coc(NC(=O)c2ccc(COc3ccccc3)o2)n1`, for which the activity change, negative = toxicity was -6.36% (inactive).
On to `CC(C)c1ccc(/C=C/C(=O)N(C)C2=NCCS2)cc1`, for which the activity change, negative = toxicity is -2.24% (inactive).
Regarding `C/C(=C\C(=O)NC1=NCCS1)c1ccc(C)cc1`, the activity change, negative = toxicity was -6.97% (inactive).
Still for that read-out and setting: the value for `Cc1cc(C)c(OCC(=O)N/N=C/c2ccc[nH]2)c(C)c1` was -14% (inactive); that for `Cc1csc(NC(=O)c2ccc(COC(C)C)o2)n1` was 7.01% (inactive); that for `CCN(CC)C(=O)c1ccc(COc2ccccc2)o1` was -2.12% (inactive).
With `Cc1coc(NC(=O)/C=C/c2ccc(C(C)C)cc2)n1`, the activity change, negative = toxicity is -9.8% (inactive).
As to `CC(C)NC(=O)c1ccc(COc2ccccc2)o1`, the activity change, negative = toxicity was 0.674% (inactive).

Staying with this experiment, now noted: HMLE_sh_eGFP viability, CellTiter-Glo luminescence, 72 h; at 30 µM (top of the series).
`COc1ccc(OC)c2sc(NC(=O)c3ccc(COc4ccccc4)o3)nc12`: the activity change, negative = toxicity is -8.62% (inactive).
Same read-out and setting: the value for `Cc1ccc2cc(C(=O)NC3=NCCS3)n(C)c2c1` was -2.52% (inactive); that for `Cc1csc(NC(=O)c2cocc2COc2ccccc2)n1` was 8.46% (inactive).

Another experiment has as its system HMLE_sh_eGFP viability, CellTiter-Glo luminescence, 72 h. Described as above.
Settings: not given
In outline: as §1
Consider `CC(C)c1ccc(/C=C/C(=O)Nc2cncs2)cc1`, for which the concentration at half-maximal activity (AC50) – broadly, the concentration at which the activity in the assay is half-maximal – is 9.59 µM.
With `Cc1csc(NC(=O)c2ccc(COc3cc(Cl)ccc3Cl)o2)n1`, the AC50 is 0.063 µM.
As for `N#Cc1csc(NC(=O)c2ccc(COc3ccccc3)o2)n1`, the half-maximal activity concentration (AC50) was 23.1 µM.
On to `COc1ccc(OCc2ccc(C(=O)Nc3nc(C)cs3)o2)c(F)c1`, for which the half-maximal activity concentration (AC50) is 14.2 µM.
Take `Cc1csc(NC(=O)c2ccc(CNc3ccccc3)o2)n1`: the AC50 is 2.62 µM.
`COc1ccc2nc(NC(=O)c3ccc(COc4ccccc4)o3)sc2c1`: the AC50 was 2.54 µM.
For `CC(C)c1ccc(/C=C/C(=O)Nc2nc(C(F)(F)F)cs2)cc1`, the AC50 was 8.98 µM.
With `Cc1csc(NCc2ccc(COc3ccccc3)o2)n1`, the AC50 was 20.7 µM.
On to `Cc1ccc(OCc2ccc(C(=O)Nc3nc(C)cs3)o2)cc1`, for which the AC50 was 6.79 µM.
The same measure, in the same setting: the figure for `Cc1csc(NC(=O)c2ccc(COc3cccc(OC(F)(F)F)c3)o2)n1` is 0.667 µM; for `CCc1ccc(/C=C/C(=O)NC2=NCCS2)cc1` it is 28.3 µM; for `Cc1csc(NC(=O)c2ccc(COc3ccccc3F)o2)n1` it is 0.089 µM.
In the case of `Cc1csc(NC(=O)c2ccoc2COc2ccccc2)n1`, the AC50 was 20.5 µM.
Same read-out and setting: the value for `O=C(Nc1nc2c(Cl)cccc2s1)c1ccc(COc2ccccc2)o1` was 31.3 µM; that for `Cc1csc(NC(=O)c2ccc(COc3ccccc3)o2)n1` was 21.1 µM.
Consider `Cc1csc(NC(=O)c2ccc(COc3cccc(Cl)c3)o2)n1`, for which the AC50 is 9.15 µM.
For the compound `C/C(=C\C(=O)NC1=NCCS1)c1ccc(CC(C)C)cc1`, the AC50 was 27.4 µM.
Turning to `Cc1csc(NC(=O)c2ccc(COc3cccc(F)c3)o2)n1`, the AC50 is 18.6 µM.
Turning to `CC(C)c1ccc(C2CC2C(=O)NC2=NCCS2)cc1` (stereo not drawn), the AC50 was 23.9 µM.
On to `CC(C)c1ccc(/C=C/C(=O)NC2=NCCS2)cc1`, for which the AC50 is 21.7 µM.
Regarding `Cc1csc(NC(=O)c2ccc(COC3CCCCC3)o2)n1`, the AC50 was 18.5 µM.
Consider `Cc1cc(Br)ccc1OCC(=O)N/N=C/c1ccc[nH]1`, for which the AC50 is 17.7 µM.
With `Cc1csc(NC(=O)c2ccc(CCc3ccccc3)o2)n1`, the AC50 was 5.68 µM.
Take `Cc1csc(NC(=O)c2ccc(COCc3ccccc3)o2)n1`: the AC50 is 10.5 µM.
For the compound `COc1cccc(OCc2ccc(C(=O)Nc3nc(C)cs3)o2)c1`, the AC50 was 1.65 µM.
On the same count and under the same terms, the value for `COc1ccc(Cl)c(OCc2ccc(C(=O)Nc3nc(C)cs3)o2)c1` was 0.166 µM; that for `Cc1cccc(OCc2ccc(C(=O)Nc3nc(C)cs3)o2)c1` was 0.254 µM and 1.98 µM.
Take `O=C(Nc1nc(C(F)(F)F)cs1)c1ccc(COc2ccccc2)o1`: the AC50 is 19.3 µM.
For the compound `Cc1csc(NC(=O)c2ccc(COc3cccc(Oc4ccccc4)c3)o2)n1`, the AC50 is 0.738 µM.
Consider `CC(C)Cc1ccc(/C=C/C(=O)NC2=NCCS2)cc1`, for which the AC50 was 1.07 µM.
`Cc1csc(NC(=O)c2coc(COc3ccccc3)c2)n1`: the AC50 is 2.78 µM.
For the compound `CCOc1cccc(OCc2ccc(C(=O)Nc3nc(C)cs3)o2)c1`, the AC50 is 4.16 µM.
